# Bioassay records (PubChem)
# sEH inh: blocks human soluble epoxide hydrolase activity; P34913; recombinant human sEH enzymatic activity assay; actives 0.34% (n = 91,000); inhibition, % at 2 µM; in the data active = inhibition above about 80%
# Target sequence (P34913 whole entry, looked up): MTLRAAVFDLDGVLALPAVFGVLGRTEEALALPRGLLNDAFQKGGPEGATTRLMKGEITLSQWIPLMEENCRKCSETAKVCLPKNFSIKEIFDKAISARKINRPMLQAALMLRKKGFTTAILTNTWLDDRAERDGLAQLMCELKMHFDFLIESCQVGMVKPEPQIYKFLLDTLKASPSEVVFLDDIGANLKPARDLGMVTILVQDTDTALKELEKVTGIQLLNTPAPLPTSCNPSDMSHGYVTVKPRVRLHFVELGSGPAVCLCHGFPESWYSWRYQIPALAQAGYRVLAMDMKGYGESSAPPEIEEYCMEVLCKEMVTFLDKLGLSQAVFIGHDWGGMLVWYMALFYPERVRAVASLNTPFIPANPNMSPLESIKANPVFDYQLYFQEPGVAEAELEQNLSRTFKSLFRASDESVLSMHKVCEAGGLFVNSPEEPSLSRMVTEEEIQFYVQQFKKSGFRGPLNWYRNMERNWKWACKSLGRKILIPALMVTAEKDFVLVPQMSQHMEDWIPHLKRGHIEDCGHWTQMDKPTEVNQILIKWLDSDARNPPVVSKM
# Mac1 fbg enh: increases human CD11b/CD18 adhesion to fibrinogen; P05107+P11215; AID 1499; K562 CD11b/CD18 adhesion to fibrinogen, ATPlite luminescence; actives 0.07% (n = 93,000); activation, % at 10 µM;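 active = 10 µM primary screen giving 50% or more activity, confirmed by 40% or more on retest at that dose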
# sEH act: increases human soluble epoxide hydrolase activity | P34913 | actives 0.04% (n = 91,000) | activation, % at 2 µM | purified human sEH enzymatic activity, activator screen; in the data active = activation above about 37%
# HIV Rev-RRE inh: HIV Rev-RRE protein-RNA interaction inhibition. P05866. Rev peptide-RRE RNA binding, FRET. inhibition, % at 8 µM. actives 0.79% (n = 97,000);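 active = inhibition above the screen-wide mean plus 3 SD, cut at about 35% in these data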;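 also: 0% = median DMSO wells and 100% = median Neomycin B control wells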
# Target sequence (P05866 whole entry, looked up): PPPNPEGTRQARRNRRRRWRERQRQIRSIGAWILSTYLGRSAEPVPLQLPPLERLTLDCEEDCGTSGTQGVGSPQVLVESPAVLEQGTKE
#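 Test system – labelled RRE RNA duplex and labelled Rev peptide · Reagent – labelled Rev peptide · Doses – one concentration, 8 µM nominal · Incubation – 5 + 15 min at 25 °C · Signal – FRET fluorescence readout · Read-out basis – % inhibition of FRET ratio versus controls · Control set – DMSO wells as 0% and neomycin B wells as 100% inhibition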
# CD11b adhes inh: CD11b/CD18-fibrinogen binding inhibition; P05107+P11215; K562 CD11b/CD18 adhesion to fibrinogen, ATPlite luminescence; Mn2+ added to activate the integrin; AID 1497; inhibition, % at 10 µM; actives 0.54% (n = 93,000);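 active = primary inhibition of 50% or more at 10 µM, then 40% or more on retest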
# Smad3 inh: Smad3 (human) transcription factor binding inhibition | TR-FRET Smad3/Dy647-FoxH1 peptide binding, europium anti-His | inhibition, % at 25 µM | actives 0.29% (n = 88,000) | AID 630;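 active = compounds that reduce the energy-transfer binding signal between the protein and its labelled peptide by more than half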;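 also: 0% = Smad3 plus labelled peptide maximal FRET and 100% = peptide-only background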
# * = called active by the depositor; nt = no result shown; [ ] = dose if it differs, or a comment. Compounds with a hit are over-represented: about 1.6% of the library has one in this group of screens.
SMILES,sEH inh,Mac1 fbg enh,sEH act,HIV Rev-RRE inh,CD11b adhes inh,Smad3 inh
O=C(O)C[C@H](Sc1ccccc1)c1ccccc1,nt,nt,nt,nt,nt,11.7
CCOc1ccc(N2C(=O)C(Cl)=C(Nc3ccccc3O)C2=O)cc1,-4.2,5.2,2.2,36.9*,-15.7,-2.9
COC(=O)c1ccccc1N1C(=O)[C@@H]2C(c3ccc(F)cc3)=NO[C@@H]2C1=O,-6.8,-1.3,5.5,5.4,-2.5,-11.4
CN(C)S(=O)(=O)c1cccc(NC(=S)Nc2ccc(Cl)cc2Cl)c1,11.5,-8.0,-10.3,3.7,99.3*,nt
Cc1ccc(-n2nnnc2SCC(=O)NCCC2=CCCCC2)c(C)c1,82.5*,2.3,-82.2,4.7,5.0,-10.9
COC(=O)c1ccc(OC(=O)c2ccc(OC)c(OC)c2)c(OC)c1,-35.7,-2.1,37.5*,2.8,1.1,-5.0
O=C(N[C@@H](Cc1ccccc1)C(=O)NC1CCCCCC1)c1ccco1,80.3*,-3.2,-80.5,1.4,-3.0,nt
CCOC(=O)c1cc2n(c1/N=C/N(C)C)-c1ccccc1C2=O,7.3,0.6,-9.9,135.2*[fluorescence artefact?],-7.0,23.6
Cc1cccc(S(=O)(=O)C(C#N)c2nc3ccccc3nc2N2CC(C)OC(C)C2)c1 (configuration not stated),-5.6,-9.3,2.8,3.4,94.6*,2.0
Cc1ccc(N/N=C/c2ccc3c(c2)OCCO3)cc1Cl,nt,-2.2,nt,nt,15.3,nt
O=S(=O)(O)c1cc(S(=O)(=O)O)c2c(N=Nc3cccc4ccccc34)c(O)ccc2c1,nt,nt,nt,nt,nt,85.0*
CC(=O)Nc1cccc(NC(=O)c2cc(-c3cccnc3)nc3ccc(Br)cc23)c1,-2.4,52.6*,1.1,1.7,8.2,nt
COc1cc(/C=C2\SC(c3ccc(C)cc3)=NC2=O)cc(OC)c1OC,-14.3,12.1,12.1,50.6*,-35.5,nt
O=C(Nc1nc(=S)ss1)c1c(F)cccc1F,4.8,nt,-2.8,8.4,nt,nt
Oc1ccccc1NCC(O)Cn1ccc2ccccc21 (configuration not stated),7.0,7.2,-7.1,62.8*,9.6,7.0
Cc1cc(=Nc2ccc3c(c2)c(N)cc(C)[n+]3C)nc(N)n1C,nt,nt,nt,nt,nt,-0.7
COc1ccc(CN2C(=O)[C@@H]3C(c4ccc(F)cc4)=NO[C@@H]3C2=O)cc1,-40.1,-0.9,37.5*,8.4,-15.7,-16.1
O=C(Cn1cnc2ccccc21)NC(c1ccccc1)c1ccccc1,2.7,nt,-0.9,6.0,nt,-5.7
NCOC(=O)Cc1ccc(Br)cc1,nt,nt,nt,nt,nt,73.4*
COc1ccc(/C=C2/SC(c3ccc(C)cc3)=NC2=O)cc1OC,nt,-0.6,nt,114.4*[fluorescence artefact?],5.6,nt
Clc1ccc(-c2cn3nc4c(nc3n2)CCCC4)cc1,-3.1,10.1,0.8,37.6*,39.0,12.3
C[C@H]1[C@H](C)OC(=O)C[C@H](O)C[C@H](O)C[C@H](O)CC[C@H](O)[C@H](O)CC(=O)C[C@H](O)[C@H](C(=O)O)[C@H](O)C[C@H](O[C@H]2O[C@@H](C)[C@H](O)[C@@H](N)[C@@H]2O)C=CC=CC=CC=CCCC=CC=C[C@@](C)(O)[C@H]1O,nt,nt,nt,nt,nt,4.3
O=C(NCc1ccc2c(c1)OCO2)C1CCC(CNS(=O)(=O)c2cccc3nsnc23)CC1 (configuration not stated),94.3*,0.4,-94.3,4.7,-4.0,-10.9
COc1ccc(CCNC(=O)c2ccc(-c3ccc([N+](=O)[O-])cc3)o2)cc1OC,nt,-5.8,nt,nt,23.6,nt
O=C(NCCC1=CCCCC1)c1ccc(F)c(S(=O)(=O)N2CCOCC2)c1,97.4*,-1.3,-97.4,-1.2,-4.7,-4.0
SMILES,sEH inh,Mac1 fbg enh,sEH act,HIV Rev-RRE inh,CD11b adhes inh,Smad3 inh
O=C(NCC(c1cccs1)N1CCOCC1)c1ccccc1NS(=O)(=O)c1cc([N+](=O)[O-])ccc1Cl (configuration not stated),nt,-8.6,nt,nt,84.6*,nt
CC(=O)O[C@H]1CC[C@@]2(C)C(=CC[C@@H]3[C@H]4CC[C@@H](c5cc(C(F)(F)F)n(C(C)=O)n5)[C@]4(C)CC[C@H]32)C1,nt,nt,nt,nt,nt,-5.7
CC1=C[N+](=O)c2ccccc2[N+]1=O,nt,nt,nt,nt,nt,5.1
CCOC(=O)c1ccc(N2C(=O)C3C(C2=O)C(C(=O)c2ccc(Cl)cc2)N2CCCC32)cc1 (configuration not stated),-0.6,38.6,1.6,65.6*,-1.2,5.1
O=C(O)CCSC1=NCCN1,nt,nt,nt,nt,nt,-18.0
CCCCn1c(SCC(=O)NCc2ccco2)nc2c(sc3ccccc32)c1=O,-7.0,12.4,4.2,5.8,53.7*,-1.7
CCOc1ccc(-n2c(-c3ccccc3)c[n+]3c2CCCCC3)cc1,nt,-3.5,nt,nt,80.0*,nt
CCOC(=O)Nc1ccc2c(c1)N(C(=O)C(C)N1CCCC1)c1ccccc1CC2 (configuration not stated),-2.1,-2.7,-2.2,5.0,-2.1,3.4
Cn1c(-c2ccc(C=O)s2)nc2c3ccccc3c3ccccc3c21,-10.2,20.4,8.7,80.6*,7.6,-74.3
CCN1C=CC2=C(C#N)C(N)C(C#N)(C#N)C(c3ccccc3C(F)(F)F)C2C1 (configuration not stated),3.2,nt,-3.5,58.5*,nt,-21.2
CCOc1ccc(N2Cc3ccccc3C2)cc1,1.2,14.9,-3.6,3.5,9.1,4.0
COc1cc(C2C(C#N)=C(N)Oc3cc(N(C)C)ccc32)cc2c1OCO2 (configuration not stated),-4.7,-0.8,2.4,92.3*[fluorescence artefact?],11.7,24.8
CC(C)(C)CNCCO,nt,nt,nt,nt,nt,-8.5
O=C(Nc1ccccc1C(=O)O)c1ccccc1,17.1,-4.5,-19.6,-6.2,-22.3,-0.3
COc1cc(/C=C2\S/C(=N/S(=O)(=O)c3ccc(C)cc3)NC2=O)c([N+](=O)[O-])cc1OC,-25.5,nt,29.6,17.2,nt,7.3
COn1c2c(c3c4no[n+]([O-])c4ccc31)CCCC2,-13.5,29.8,8.7,10.2,2.6,0.1
CCOc1c(Cl)cc(C(=O)Nc2ccccc2C(=O)O)cc1Cl,4.3,-12.3,-5.8,6.4,88.6*,nt
CC(=O)C1=C(C)N=c2s/c(=C/c3ccc4c(c3)OCO4)c(=O)n2C1c1ccc(N(C)C)cc1 (configuration not stated),nt,nt,nt,nt,nt,6.9
C[C@@]12CCC(=O)C=C1CC[C@H]1[C@H]2[C@@H](O)C[C@]2(C)[C@@H]1CC[C@@]2(O)C(=O)COC(=O)C1CCCC1,nt,nt,nt,nt,nt,28.2
Cc1ccccc1C(=O)Nc1nc(=S)ss1,-7.2,-11.1,6.3,8.9,100.3*,nt
Cn1ccnc1C[C@@](C)(O)c1ccccc1,nt,nt,nt,nt,nt,-1.4
COc1cc(/C=N/NC(=S)Nc2cccc(S(=O)(=O)N(C)C)c2)cc(OC)c1O,nt,1.7,nt,nt,13.2,nt
COc1[nH]c(/N=C/c2ccccc2)c(C#N)c1C#N,7.8,0.7,-10.3,38.0*,16.2,16.0
COC(=O)CN1C(c2ccccc2)=Nc2ccc(Cl)cc2C1c1ccccc1 (configuration not stated),-12.7,5.0,11.0,12.8,21.3,nt
Nc1nc(N)nc(CCCc2nc(N)nc(N)n2)n1,nt,nt,nt,nt,nt,-5.1
CC(=O)c1sc(NC(=O)C2(F)C(F)(F)C(F)(F)C(F)(F)C(F)(F)C2(F)F)nc1C,nt,-10.1,nt,nt,102.1*,-11.0
CC(C)CC(=O)Nc1nc(=S)ss1,-5.8,-6.1,6.8,1.0,75.0*,9.5
